Test results: ChEMBL document CHEMBL1153940, “Anthranilic acid based CCK1 receptor antagonists: blocking the receptor with the same 'words' of the endogenous ligand” (Bioorg Med Chem, 2009)

Columns and labels:
[1] = target: T1, Cholecystokinin receptor type A (Cavia porcellus) (UniProt Q63931); assay: Antagonist activity against CCK1 receptor in Hartley guinea pig gallbladder assessed as inhibition of CCK-8- stimulated contraction at 1 uM; assay type: functional
T1 sequence (whole entry): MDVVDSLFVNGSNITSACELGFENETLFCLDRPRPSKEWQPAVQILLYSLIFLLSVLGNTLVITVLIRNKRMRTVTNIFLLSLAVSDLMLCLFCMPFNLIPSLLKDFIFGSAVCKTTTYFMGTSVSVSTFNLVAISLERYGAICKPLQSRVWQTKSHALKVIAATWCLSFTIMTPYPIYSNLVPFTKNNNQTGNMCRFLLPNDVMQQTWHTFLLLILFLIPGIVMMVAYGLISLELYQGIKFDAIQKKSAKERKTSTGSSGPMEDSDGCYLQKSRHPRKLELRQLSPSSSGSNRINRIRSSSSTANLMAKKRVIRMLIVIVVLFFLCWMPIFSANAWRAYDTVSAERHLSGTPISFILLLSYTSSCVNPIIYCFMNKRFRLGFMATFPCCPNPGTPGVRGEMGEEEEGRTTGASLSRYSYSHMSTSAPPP
Outline: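 Circular smooth-muscle strips (about 3 × 15 mm) hung in organ baths of Krebs–Henseleit at 32 °C, gassed 95% O2–5% CO2, and equilibrated 60 min with washes every 15 min. Antagonist or vehicle was applied 5 min before a submaximal (70–80%) CCK-8 concentration. Isometric contraction was recorded and activity expressed as percent inhibition of agonist contraction.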

[2] = target: T2, Cholecystokinin receptor type A (Rattus norvegicus, UniProt P30551); assay: Displacement of [125I]BH-CCK8 from CCK1 receptor in Sprague-Dawley rat pancreatic acinar cells
T2 sequence (P30551 whole entry): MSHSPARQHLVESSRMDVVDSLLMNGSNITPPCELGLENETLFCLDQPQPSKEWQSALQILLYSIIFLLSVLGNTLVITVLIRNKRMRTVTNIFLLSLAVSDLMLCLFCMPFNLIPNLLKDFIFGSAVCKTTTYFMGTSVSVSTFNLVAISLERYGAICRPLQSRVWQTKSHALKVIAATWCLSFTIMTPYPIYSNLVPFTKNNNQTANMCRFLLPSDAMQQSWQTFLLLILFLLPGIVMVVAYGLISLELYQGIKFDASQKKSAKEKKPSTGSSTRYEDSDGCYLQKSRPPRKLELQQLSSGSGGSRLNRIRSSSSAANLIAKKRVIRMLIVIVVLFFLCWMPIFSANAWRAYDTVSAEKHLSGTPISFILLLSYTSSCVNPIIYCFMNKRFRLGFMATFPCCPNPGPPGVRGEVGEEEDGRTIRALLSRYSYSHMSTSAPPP
Outline: (§1)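 Pancreatic acini were obtained by enzymatic digestion from male Sprague Dawley rats fasted 18–24 h with water allowed. Cells were incubated with 25 pM (final) [125I]BH-CCK-8 and competitors at 37 °C for 30 min with shaking. The reaction was stopped with ice-cold Hepes-Ringer (1% BSA, soybean trypsin inhibitor, pH 7.4), then centrifuged 5 min at 12,500g, and pellet radioactivity was measured.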

[3] = target: T3, Cholecystokinin receptor type A (Rattus norvegicus) (UniProt P30551); assay: Displacement of [125I]BH-CCK8 from CCK1 receptor in Sprague-Dawley rat pancreatic acinar cells at 10 uM; outline: as §1
T3 sequence (whole entry): T2 sequence (P30551 whole entry)

[4] = target: Gastrin/cholecystokinin type B receptor (Cavia porcellus, UniProt H0VZC5); assay: Displacement of [125I]BH-CCK8 from CCK2 receptor in Hartley guinea pig cerebral cortex
[5] = system: Gastrin/cholecystokinin type B receptor (Cavia porcellus); assay: Displacement of [125I]BH-CCK8 from CCK2 receptor in Hartley guinea pig cerebral cortex at 30 uM
[6] = target: T3, Cholecystokinin receptor type A (Rattus norvegicus); assay: Displacement of [125I]BH-CCK8 from CCK1 receptor in Sprague-Dawley rat pancreatic acinar cells at 3 uM; outline: as §1
[7] = system: Gastrin/cholecystokinin type B receptor (Cavia porcellus); assay: Displacement of [125I]BH-CCK8 from CCK2 receptor in Hartley guinea pig cerebral cortex at 10 uM
[8] = system: Gastrin/cholecystokinin type B receptor (Cavia porcellus); assay: Displacement of [125I]BH-CCK8 from CCK2 receptor in Hartley guinea pig cerebral cortex at 1 uM

Gastrin/cholecystokinin type B receptor, sequence (H0VZC5 1-426): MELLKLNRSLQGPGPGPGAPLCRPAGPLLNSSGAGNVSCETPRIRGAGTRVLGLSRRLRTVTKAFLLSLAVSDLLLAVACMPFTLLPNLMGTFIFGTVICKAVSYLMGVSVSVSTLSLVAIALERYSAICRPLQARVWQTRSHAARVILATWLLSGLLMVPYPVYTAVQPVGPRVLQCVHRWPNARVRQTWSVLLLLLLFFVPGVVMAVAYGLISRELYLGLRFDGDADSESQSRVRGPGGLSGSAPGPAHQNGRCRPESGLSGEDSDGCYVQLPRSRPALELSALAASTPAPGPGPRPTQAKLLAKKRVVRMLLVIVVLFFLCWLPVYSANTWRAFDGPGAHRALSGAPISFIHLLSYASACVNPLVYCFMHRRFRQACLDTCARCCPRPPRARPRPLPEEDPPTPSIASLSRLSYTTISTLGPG

An inhibition [1] of 100% and an IC50 [2] of 83 nM were found for CC(C)CC(NC(=O)c1ccccc1NC(=O)c1cc2ccccc2[nH]1)C(=O)O (racemic) in this work.
An Activity [3] of 25% and an IC50 [4] of 16.9 µM were found for O=C(O)CC(Cc1ccccc1)NC(=O)c1ccccc1NC(=O)c1cc2ccccc2[nH]1 (racemic) in this work.
An Activity [5] of under 20% and an Activity [6] of under 20% were found for O=C(O)CCCNC(=O)c1ccccc1NC(=O)c1cc2ccccc2[nH]1 in this work.
An Activity [3] of under 20% and an Activity [7] of under 20% were found for O=C(O)CCC(NC(=O)c1ccccc1NC(=O)c1cc2ccccc2[nH]1)C(=O)O (racemic) in this work.
An IC50 [2] of 1160 nM and an Activity [7] of under 20% were found for O=C(Nc1ccccc1C(=O)NC(Cc1ccc(OCc2ccccc2)cc1)C(=O)O)c1cc2ccccc2[nH]1 (racemic) in this work.
An IC50 [2] of 46 nM and an IC50 [4] of 14.7 µM were found for CC(C)C[C@@H](NC(=O)c1ccccc1NC(=O)c1cc2ccccc2[nH]1)C(=O)O in this work.
An inhibition [1] of 100%, an IC50 [2] of 52 nM and an Activity [7] of under 20% were found for CSCCC(NC(=O)c1ccccc1NC(=O)c1cc2ccccc2[nH]1)C(=O)O (stereo unspecified) in this work.
An IC50 [2] of 3150 nM and an Activity [7] of under 20% were found for CC(Cc1ccccc1)NC(=O)c1ccccc1NC(=O)c1cc2ccccc2[nH]1 (racemic) in this work.
An Activity [7] of under 20% and an Activity [6] of under 20% were found for O=C(Nc1ccccc1C(=O)NCCc1c[nH]c2ccccc12)c1cc2ccccc2[nH]1 in this work.
An Activity [6] of 32% was found for O=C(Nc1ccccc1C(=O)NC(CO)Cc1ccccc1)c1cc2ccccc2[nH]1 (racemic) in this work.
An IC50 [2] of 288 nM was found for CC(C)C(NC(=O)c1ccccc1NC(=O)c1cc2ccccc2[nH]1)C(=O)O (racemic) in this work.
An IC50 [2] of 2070 nM was found for O=C(Nc1ccccc1C(=O)NC(Cc1ccc(O)cc1)C(=O)O)c1cc2ccccc2[nH]1 (racemic) in this work.
An IC50 [2] of 8530 nM and an Activity [7] of under 20% were found for NC(=O)C(Cc1ccccc1)NC(=O)c1ccccc1NC(=O)c1cc2ccccc2[nH]1 (racemic) in this work.
An IC50 [2] of 445 nM was found for O=C(Nc1ccccc1C(=O)NC(Cc1c[nH]c2ccccc12)C(=O)O)c1cc2ccccc2[nH]1 (racemic) in this work.
An Activity [5] of under 20% and an Activity [6] of 20% were found for CCOC(=O)C(Cc1ccccc1)NC(=O)c1ccccc1NC(=O)c1cc2ccccc2[nH]1 (racemic) in this work.
An Activity [5] of 31% and an IC50 [2] of 2750 nM were found for CSCC[C@H](NC(=O)c1ccccc1NC(=O)c1cc2ccccc2[nH]1)C(=O)O in this work.
An IC50 [2] of 27 nM and an IC50 [4] of 11.4 µM were found for CSCC[C@@H](NC(=O)c1ccccc1NC(=O)c1cc2ccccc2[nH]1)C(=O)O in this work.
An Activity [7] of under 20% and an Activity [6] of under 20% were found for O=C(Nc1ccccc1C(=O)NCCc1ccccc1)c1cc2ccccc2[nH]1 in this work.
An IC50 [2] of 197 nM and an IC50 [4] of 16.4 µM were found for O=C(Nc1ccccc1C(=O)NC(Cc1ccccc1)C(=O)O)c1cc2ccccc2[nH]1 (stereo unspecified) in this work.
An IC50 [2] of 92 nM and an Activity [7] of under 20% were found for CSCCC(NC(=O)c1ccccc1NC(=O)c1cc2ccccc2n1C)C(=O)O (racemic) in this work.
An Activity [8] of under 20% and an Activity [3] of under 20% were found for O=C(O)CC(NC(=O)c1ccccc1NC(=O)c1cc2ccccc2[nH]1)C(=O)O (racemic) in this work.
An IC50 [2] of 5520 nM was found for O=C(O)CNC(=O)c1ccccc1NC(=O)c1cc2ccccc2[nH]1 in this work.
An Activity [5] of under 20% and an Activity [6] of under 20% were found for O=C(O)CCNC(=O)c1ccccc1NC(=O)c1cc2ccccc2[nH]1 in this work.
An Activity [5] of under 20% and an Activity [6] of under 20% were found for CCCCCN(CCCCC)C(=O)C(Cc1ccccc1)NC(=O)c1ccccc1NC(=O)c1cc2ccccc2[nH]1 (stereo unspecified) in this work.
An IC50 [2] of 3240 nM and an Activity [7] of under 20% were found for CC(NC(=O)c1ccccc1NC(=O)c1cc2ccccc2[nH]1)C(=O)O (racemic) in this work.
